Reference: ChEMBL document CHEMBL3739417, “Synthesis and biological evaluation of novel 4,5-disubstituted 2H-1,2,3-triazoles as cis-constrained analogues of combretastatin A-4” (2015)

Columns and labels:
Type in all cases: functional
[1] = system: SK-MEL-2; test: Growth inhibition of human SK-MEL-2 cells after 48 hrs by sulforhodamine B assay; details: SK-MEL-2, 48 h
How it was run: (§1)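 NCI-60 panel screen by SRB assay (Rubinstein method). Percentage growth taken from optical density of SRB colour, read before and 48 hrs after exposure to compound or vehicle control. All analogues first screened at 10^-5 M. Analogues giving 60% growth inhibition at that level in at least eight lines then went to a five-concentration dose-response study.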

[2] = Growth inhibition of human HCT116 cells after 48 hrs by sulforhodamine B assay; details: HCT-116, 48 h; how it was run: as §1
[3] = Growth inhibition of human PC3 cells after 48 hrs by sulforhodamine B assay; details: PC-3, 48 h; how it was run: as §1
[4] = Growth inhibition of human HOP92 cells after 48 hrs by sulforhodamine B assay; details: HOP-92, 48 h; how it was run: as §1
[5] = Growth inhibition of human OVCAR3 cells after 48 hrs by sulforhodamine B assay; details: OVCAR-3, 48 h
How it was run: (§2)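 NCI-60 sulforhodamine B screen. Compounds were first tested at a single dose of 10⁻⁵ M; hits, defined as ≥60% growth inhibition in at least eight lines, went on to a five-concentration dose–response. SRB optical density was read before and 48 h after exposure to compound or vehicle. Percentage growth was calculated from OD.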

[6] = system: ACHN; test: Growth inhibition of human ACHN cells after 48 hrs by sulforhodamine B assay; how it was run: as §1
[7] = system: A549; test: Growth inhibition of human A549/ATCC cells after 48 hrs by sulforhodamine B assay; details: A549, 48 h; how it was run: as §1
[8] = system: K562; test: Growth inhibition of human K562 cells after 48 hrs by sulforhodamine B assay; details: K562, 48 h; how it was run: as §1
[9] = system: NCI-H23; test: Growth inhibition of human NCI-H23 cells after 48 hrs by sulforhodamine B assay; details: NCI-H23, 48 h; how it was run: as §1
[10] = Growth inhibition of human HCC2998 cells after 48 hrs by sulforhodamine B assay; details: HCC 2998, 48 h; how it was run: as §1
[11] = Growth inhibition of human SKOV3 cells after 48 hrs by sulforhodamine B assay; details: SK-OV-3, 48 h; how it was run: as §1
[12] = system: SR; test: Growth inhibition of human SR cells after 48 hrs by sulforhodamine B assay; how it was run: as §1
[13] = Growth inhibition of human SF295 cells after 48 hrs by sulforhodamine B assay; details: SF-295, 48 h; how it was run: as §1
[14] = system: A498; test: Growth inhibition of human A498 cells after 48 hrs by sulforhodamine B assay; details: A498, 48 h; how it was run: as §2
[15] = system: CAKI-1; test: Growth inhibition of human CAKI-1 cells after 48 hrs by sulforhodamine B assay; details: CAKI-1, 48 h; how it was run: as §1
[16] = Growth inhibition of human NCI-ADR-RES cells after 48 hrs by sulforhodamine B assay; how it was run: as §1
[17] = system: 786-0; test: Growth inhibition of human 786-0 cells after 48 hrs by sulforhodamine B assay; details: 786-0, 48 h; how it was run: as §1
[18] = Growth inhibition of human MOLT4 cells after 48 hrs by sulforhodamine B assay; details: MOLT-4, 48 h; how it was run: as §1
[19] = Growth inhibition of human SW620 cells after 48 hrs by sulforhodamine B assay; details: SW-620, 48 h; how it was run: as §1
[20] = system: KM12; test: Growth inhibition of human KM12 cells after 48 hrs by sulforhodamine B assay; details: KM12, 48 h; how it was run: as §1
[21] = system: MDA-MB-468; test: Growth inhibition of human MDA-MB-468 cells after 48 hrs by sulforhodamine B assay; details: MDA-MB-468, 48 h; how it was run: as §1
[22] = Growth inhibition of human SNB75 cells after 48 hrs by sulforhodamine B assay; details: SNB-75, 48 h; how it was run: as §1
[23] = system: SK-MEL-5; test: Growth inhibition of human SK-MEL-5 cells after 48 hrs by sulforhodamine B assay; details: SK-MEL-5, 48 h; how it was run: as §1
[24] = Growth inhibition of human SF268 cells after 48 hrs by sulforhodamine B assay; details: SF-268, 48 h; how it was run: as §1
[25] = system: CCRF-CEM; test: Growth inhibition of human CCRF-CEM cells after 48 hrs by sulforhodamine B assay; how it was run: as §1
[26] = system: U-251; test: Growth inhibition of human U251 cells after 48 hrs by sulforhodamine B assay; details: U-251, 48 h; how it was run: as §1
[27] = Growth inhibition of human HOP62 cells after 48 hrs by sulforhodamine B assay; details: HOP-62, 48 h; how it was run: as §1
[28] = system: MCF7; test: Growth inhibition of human MCF7 cells after 48 hrs by sulforhodamine B assay; details: MCF7, 48 h; how it was run: as §1
[29] = Growth inhibition of human HL-60(TB) cells after 48 hrs by sulforhodamine B assay; details: HL-60, 48 h; how it was run: as §1
[30] = system: NCI-H460; test: Growth inhibition of human NCI-H460 cells after 48 hrs by sulforhodamine B assay; details: NCI-H460, 48 h; how it was run: as §1
[31] = Growth inhibition of human LOXIMVI cells after 48 hrs by sulforhodamine B assay; details: LOX IMVI; how it was run: as §1
[32] = system: HT-29; test: Growth inhibition of human HT-29 cells after 48 hrs by sulforhodamine B assay; details: HT-29, 48 h; how it was run: as §1
[33] = Growth inhibition of human COLO205 cells after 48 hrs by sulforhodamine B assay; details: COLO 205, 48 h; how it was run: as §1
[34] = system: MDA-MB-231; test: Growth inhibition of human MDA-MB-231 cells after 48 hrs by sulforhodamine B assay; details: MDA-MB-231, 48 h; how it was run: as §1
[35] = Growth inhibition of human RPMI8226 cells after 48 hrs by sulforhodamine B assay; details: RPMI-8226, 48 h; how it was run: as §1
[36] = Growth inhibition of human HCT15 cells after 48 hrs by sulforhodamine B assay; details: HCT-15, 48 h; how it was run: as §1
[37] = Growth inhibition of human IGROV1 cells after 48 hrs by sulforhodamine B assay; details: IGROV-1, 48 h; how it was run: as §1
[38] = read-out: LD50 (the source's name)

COc1cc(-c2n[nH]nc2-c2ccc3c(c2)OCCO3)cc(OC)c1OC gave a GI50 [1] of less than 10 nM, a CC50 [1, 38] greater than 100000 nM and a GI50 [2] of less than 10 nM. It also gave a CC50 [2, 38] greater than 100000 nM, a GI50 [3] of 18 nM and a CC50 [3, 38] greater than 100000 nM. It also gave a GI50 [4] of less than 10 nM, a CC50 [4, 38] greater than 100000 nM and a GI50 [5] of less than 10 nM. It also gave an LC50 (concentration giving 50% net cell kill) ([5]; read-out: LD50) greater than 100000 nM, a GI50 [6] of less than 10 nM and a CC50 [6, 38] greater than 100000 nM. For the same molecule, the GI50 [7] was 23 nM, the CC50 [7, 38] was greater than 100000 nM and the GI50 [8] was less than 10 nM. The CC50 [8, 38] was greater than 100000 nM, the GI50 [9] was 48 nM and the LC50 (concentration giving 50% cell kill) ([9]; read-out: LD50) was greater than 100000 nM. The GI50 [10] was 39 nM, the CC50 [10, 38] was greater than 100000 nM and the GI50 [11] was less than 10 nM. For the same molecule, the LC50 (concentration killing 50% of cells) ([11]; read-out: LD50) was greater than 100000 nM, the GI50 [12] was less than 10 nM and the LC50 (concentration giving 50% net cell kill) ([12]; read-out: LD50) was greater than 100000 nM. For the same molecule, the GI50 [13] was less than 10 nM, the CC50 [13, 38] was greater than 100000 nM and the GI50 [14] was 10 nM. It also gave an LC50 (50% net cell kill) ([14]; read-out: LD50) greater than 100000 nM, a GI50 [15] of less than 10 nM and a CC50 [15, 38] greater than 100000 nM. For the same molecule, the GI50 [16] was less than 10 nM, the CC50 [16, 38] was greater than 100000 nM and the GI50 [17] was less than 10 nM. It also gave an LC50 (concentration killing 50% of cells) ([17]; read-out: LD50) greater than 100000 nM, a GI50 [18] of 40 nM and a CC50 [18, 38] greater than 100000 nM. For the same molecule, the GI50 [19] was less than 10 nM, the LD50 (concentration killing 50% of cells) [19] was greater than 100 µM and the GI50 [20] was less than 10 nM. The LC50 (concentration killing 50% of cells) ([20]; read-out: LD50) was greater than 100000 nM, the GI50 [21] was 15 nM and the CC50 [21, 38] was greater than 100000 nM. It also gave a GI50 [22] of less than 10 nM, a CC50 [22, 38] greater than 100000 nM and a GI50 [23] of less than 10 nM. For the same molecule, the CC50 [23, 38] was greater than 100000 nM, the GI50 [24] was 69 nM and the CC50 [24, 38] was greater than 100000 nM. For the same molecule, the GI50 [25] was 34 nM, the LC50 (concentration killing 50% of cells) ([25]; read-out: LD50) was greater than 100000 nM and the GI50 [26] was 20 nM. It also gave a CC50 [26, 38] greater than 100000 nM, a GI50 [27] of 18 nM and an LC50 (concentration killing 50% of cells) ([27]; read-out: LD50) greater than 100000 nM. It also gave a GI50 [28] of less than 10 nM, a CC50 [28, 38] greater than 100000 nM and a GI50 [29] of 19 nM. For the same molecule, the CC50 [29, 38] was greater than 100000 nM, the GI50 [30] was 25 nM and the CC50 [30, 38] was greater than 100000 nM. For the same molecule, the GI50 [31] was 18 nM, the CC50 [31, 38] was greater than 100000 nM and the GI50 [32] was 25 nM. The LC50 (concentration killing 50% of cells) ([32]; read-out: LD50) was greater than 100000 nM, the GI50 [33] was 27 nM and the CC50 [33, 38] was greater than 100000 nM. The GI50 [34] was 44 nM, the CC50 [34, 38] was greater than 100000 nM and the GI50 [35] was 33 nM. It also gave a CC50 [35, 38] greater than 100000 nM, a GI50 [36] of less than 10 nM and a CC50 [36, 38] greater than 100000 nM. For the same molecule, the GI50 [37] was 33 nM and the CC50 [37, 38] was greater than 100000 nM.
